Test results published in ChEMBL document CHEMBL1127574, “Design and synthesis of ellipticinium salts and 1,2-dihydroellipticines with high selectivities against human CNS cancers in vitro” (1994).

Experiments:
Format in all cases: functional
HL-60 = assay: Tested in vitro for cytotoxicity in HL-60(TB) cell line of Leukemia; conditions: Homo sapiens, read-out: Log TGI (converted)
Outline: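 Compounds were dissolved in DMSO and diluted 500-fold in aqueous medium. Aliquots of the resulting solution or suspension were added to the cultured cells for 48 h. Growth was read colorimetrically, either by tetrazolium reduction to formazan in viable cells or by a total-protein stain.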

SF-539 = assay: Tested in vitro for cytotoxicity in SF-539 cell line of CNS Cancer; conditions: Homo sapiens, read-out: Log TGI (converted)
Outline: (§1)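 Compounds dissolved in DMSO, then diluted 500-fold into aqueous medium. The resulting aqueous solutions or suspensions were added to the cultured human tumour cell lines, and the cells were exposed for 48 h. Growth was read colorimetrically in one of two ways: a metabolic assay in which viable cells reduce a tetrazolium salt to a formazan dye, or a protein stain for total cellular protein.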

SNB-75 = assay: Tested in vitro for cytotoxicity in SNB-75 cell line of CNS Cancer; conditions: Homo sapiens, read-out: Log TGI (converted)
Outline: (§2)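 Compounds dissolved in DMSO and diluted 500-fold into aqueous medium; aliquots of the resulting solutions or suspensions added to cultured human tumor cells for 48 h. Growth read colorimetrically, either by tetrazolium reduction to formazan by viable cells or by protein staining of total cellular protein.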

OVCAR-8 = assay: Tested in vitro for cytotoxicity in OVCAR-8 cell line of Ovarian Cancer; conditions: Homo sapiens, read-out: Log TGI (converted); outline: as §1
MOLT-4 = assay: Tested in vitro for cytotoxicity in MOLT-4 cell line of Leukemia; conditions: Homo sapiens, read-out: Log TGI (converted); outline: as §1
DMS-273 = assay: Tested in vitro for cytotoxicity in DMS273 cell line of Small Cell Lung Cancer; conditions: Homo sapiens, read-out: Log TGI (converted); outline: as §1
SNB-78 = assay: Tested in vitro for cytotoxicity in SNB-78 cell line of CNS Cancer; conditions: Homo sapiens, read-out: Log TGI (converted); outline: as §2
OVCAR-3 = assay: Tested in vitro for cytotoxicity in OVCAR-3 cell line of Ovarian Cancer; conditions: Homo sapiens, read-out: Log TGI (converted)
Outline: (§3)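 Compound DMSO solutions diluted 500-fold into aqueous medium; the resulting solutions or suspensions were added to cultured human tumor cells for 48 h. Growth was read colorimetrically, either by tetrazolium reduction to formazan by viable cells or by a protein stain for total cellular protein.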

A549 [1] = assay: Tested in vitro for cytotoxicity in A549/ATCC cell lines; conditions: Homo sapiens; outline: as §1
EKVX = assay: Tested in vitro for cytotoxicity in EKVX cell line of Non-Small Cell Lung Cancer; conditions: Homo sapiens, read-out: Log TGI (converted); outline: as §3
A549 [2] = assay: Tested in vitro for cytotoxicity in A549/ATCC cell line of Non-Small Cell Lung Cancer; conditions: Homo sapiens, read-out: Log TGI (converted); outline: as §1
SW-620 = assay: Tested in vitro for cytotoxicity in SW-620 cell line of Colon Cancer; conditions: Homo sapiens, read-out: Log TGI (converted); outline: as §2
NCI-H460 = assay: Tested in vitro for cytotoxicity in NCI-H460 cell line of Non-Small Cell Lung Cancer; conditions: Homo sapiens, read-out: Log TGI (converted); outline: as §1
ACHN = assay: Tested in vitro for cytotoxicity in ACHN cell line of Renal cancer; conditions: Homo sapiens, read-out: Log TGI (converted); outline: as §1
SF-295 = assay: Tested in vitro for cytotoxicity in SF-295 cell line of CNS Cancer; conditions: Homo sapiens, read-out: Log TGI (converted); outline: as §1
IGROV-1 [3] = assay: Tested in vitro for cytotoxicity in IGROV1 cell lines; conditions: Homo sapiens; outline: as §1
Malme-3M = assay: Tested in vitro for cytotoxicity in MALME-3M; conditions: Homo sapiens; outline: as §1
OVCAR-5 = assay: Tested in vitro for cytotoxicity in OVCAR-5 cell line of Ovarian Cancer; conditions: Homo sapiens, read-out: Log TGI (converted); outline: as §1
NCI-H23 = assay: Tested in vitro for cytotoxicity in NCI-H23 cell line of Non-Small Cell Lung Cancer; conditions: Homo sapiens, read-out: Log TGI (converted); outline: as §1
SK-MEL-28 = assay: Tested in vitro for cytotoxicity in SK-MEL-28 cell line of Melanoma; conditions: Homo sapiens, read-out: Log TGI (converted); outline: as §1
HOP-92 = assay: Tested in vitro for cytotoxicity in HOP-92 cell line of Non-Small Cell Lung Cancer; conditions: Homo sapiens, read-out: Log TGI (converted); outline: as §1
TK-10 = assay: Tested in vitro for cytotoxicity in TK-10 cell line of Renal cancer; conditions: Homo sapiens, read-out: Log TGI (converted); outline: as §2
SK-OV-3 = assay: Tested in vitro for cytotoxicity in SK-OV-3 cell line of Ovarian Cancer; conditions: Homo sapiens, read-out: Log TGI (converted); outline: as §2
XF498 = assay: Tested in vitro for cytotoxicity in XF498 cell line of CNS Cancer; conditions: Homo sapiens, read-out: Log TGI (converted); outline: as §3
IGROV-1 [4] = assay: Tested in vitro for cytotoxicity in IGROV1 cell line of Ovarian Cancer; conditions: Homo sapiens, read-out: Log TGI (converted); outline: as §1
SNB-19 = assay: Tested in vitro for cytotoxicity in SNB-19 cell line of CNS Cancer; conditions: Homo sapiens, read-out: Log TGI (converted); outline: as §3
786-0 = assay: Tested in vitro for cytotoxicity in 786-0 cell line of Renal cancer; conditions: Homo sapiens, read-out: Log TGI (converted); outline: as §1
LOX IMVI = assay: Tested in vitro for cytotoxicity in LOX IMVI cell line of Melanoma; conditions: Homo sapiens, read-out: Log TGI (converted); outline: as §1
COLO 205 = assay: Tested in vitro for cytotoxicity in COLO 205 cell line of Colon Cancer; conditions: Homo sapiens, read-out: Log TGI (converted); outline: as §1
KM12 = assay: Tested in vitro for cytotoxicity in KM12 cell line of Colon Cancer; conditions: Homo sapiens, read-out: Log TGI (converted); outline: as §1
DMS-114 = assay: Tested in vitro for cytotoxicity in DMS114 cell line of Small Cell Lung Cancer; conditions: Homo sapiens, read-out: Log TGI (converted); outline: as §1

SMILES: COc1ccc2[nH]c3c(C)c4cc[n+](C)cc4c(C)c3c2c1
- TGI (HL-60): > 100 µM
- TGI (SF-539): 6.31 µM
- TGI (SNB-75): 3.16 µM
- TGI (OVCAR-8): 31.6 µM
- TGI (MOLT-4): > 100 µM
- TGI (DMS-273): 63.1 µM
- TGI (SNB-78): 10 µM
- TGI (OVCAR-3): 100 µM
- GI50 (A549 [1]): 1.52 µM
- TGI (EKVX): 25.1 µM
- TGI (A549 [2]): > 100 µM
- TGI (SW-620): > 100 µM
- TGI (NCI-H460): 79.4 µM
- TGI (ACHN): > 100 µM
- TGI (SF-295): 6.31 µM
- GI50 (IGROV-1 [3]): 3.62 µM
- GI50 (Malme-3M): 5.27 µM
- TGI (OVCAR-5): > 100 µM
- TGI (NCI-H23): 10 µM
- TGI (SK-MEL-28): 50.1 µM
- TGI (HOP-92): 79.4 µM
- TGI (TK-10): > 100 µM
- TGI (SK-OV-3): > 100 µM
- TGI (XF498): 10 µM
- TGI (IGROV-1 [4]): > 100 µM
- TGI (SNB-19): 10 µM
- TGI (786-0): 5.01 µM
- TGI (LOX IMVI): > 100 µM
- TGI (COLO 205): 39.8 µM
- TGI (KM12): 25.1 µM
- TGI (DMS-114): 6.31 µM
